Laboratory results: ChEMBL document CHEMBL2021913, “Synthesis and biological evaluation of some novel thiazole substituted benzotriazole derivatives” (2012)
Values after ≈ are worked out from the molar mass of the structure shown. Active and inactive are the calls of the source. No cut-off for these calls is given here.

Columns and labels:
Type in all cases: functional
Pseudomonas aeruginosa [1] = assay: Antimicrobial activity against Pseudomonas aeruginosa 2036 at 128 ug/disc at 35 degC after 24 hrs by agar-well diffusion assay; settings: for zone of inhibition at 128 µg/disc: Pseudomonas aeruginosa, 2036, 24 h, read-out: DIZ
How it was run: (§1)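 Agar-well diffusion: 24 h bacterial cultures adjusted to 0.5 McFarland (1.5 × 10⁸ CFU/mL) and mixed into molten Mueller-Hinton agar before pouring. 6 mm wells punched and each filled with 50 µL of compound stock or control. Plates incubated 35 °C for 24 h. Zone of growth inhibition diameter measured with vernier caliper.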

Aspergillus niger [2] = assay: Antimicrobial activity against Aspergillus niger 545 at 35 degC after 48 hrs by CLSI method based antimicrobial assay; settings: Aspergillus niger, 545, 48 h; for MFC: read-out: MFC99.9
How it was run: (§2)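 Broth microdilution following CLSI guidelines over 256 to 1 µg/mL. MIC90 is the lowest concentration completely inhibiting growth. For MFC, 0.1 mL from each tube spread on agar and CFU counted after 48 h at 35 °C; MFC is lowest concentration killing 99.9% of inoculum. MFC/MIC ratio calculated: […], ≤4 as fungicidal.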

Candida albicans [3] = assay: Antimicrobial activity against Candida albicans 3471 at 35 degC after 48 hrs by CLSI method based antimicrobial assay; settings: Candida albicans, 3471, 48 h; for MFC: read-out: MFC99.9; how it was run: as §2
Bacillus subtilis [4] = assay: Antimicrobial activity against Bacillus subtilis 2250 at 35 degC after 18 to 24 hrs by NCCLS method based antimicrobial assay; settings: for MBC: read-out: MBC99.9
Bacillus subtilis [5] = assay: Antimicrobial activity against Bacillus subtilis 2250 at 128 ug/disc at 35 degC after 24 hrs by agar-well diffusion assay; settings: for zone of inhibition at 128 µg/disc: Bacillus subtilis, 2250, 24 h, read-out: DIZ; how it was run: as §1
Escherichia coli [6] = assay: Antimicrobial activity against Escherichia coli 2109 at 128 ug/disc at 35 degC after 24 hrs by agar-well diffusion assay; how it was run: as §1
Pseudomonas aeruginosa [7] = assay: Antimicrobial activity against Pseudomonas aeruginosa 2036 at 35 degC after 18 to 24 hrs by NCCLS method based antimicrobial assay; settings: for MBC: read-out: MBC99.9
Aspergillus niger [8] = assay: Antimicrobial activity against Aspergillus niger 545 at 128 ug/disc at 37 degC after 24 to 72 hrs by agar-well diffusion assay; settings: read-out: DIZ
How it was run: (§3)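 Potato dextrose agar base plates overlaid with seeded agar cooled to 40 °C and inoculated with spores from 10-day cultures, final 1 × 10⁶ spores/mL. Compounds dissolved in DMSO at 128 µg/mL and applied on 6 mm filter-paper discs placed on chilled seeded medium. Nystatin positive control, DMSO negative control. Incubation 24–72 h at 37 °C. Inhibition zone diameter read by vernier caliper.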

Escherichia coli [9] = assay: Antimicrobial activity against Escherichia coli 2109 at 35 degC after 18 to 24 hrs by NCCLS method based antimicrobial assay
Candida albicans [10] = assay: Ratio of MFC99.9 to MIC90 for Candida albicans 3471 at 35 degC after 48 hrs by CLSI method based antimicrobial assay; how it was run: as §2
Staphylococcus aureus [11] = assay: Antimicrobial activity against Staphylococcus aureus 2079 at 128 ug/disc at 35 degC after 24 hrs by agar-well diffusion assay; settings: for zone of inhibition at 128 µg/disc: Staphylococcus aureus, 2079, 24 h, read-out: DIZ; how it was run: as §1
Candida albicans [12] = assay: Antimicrobial activity against Candida albicans 3471 at 128 ug/disc at 37 degC after 24 to 72 hrs by agar-well diffusion assay; settings: read-out: DIZ; how it was run: as §3
Staphylococcus aureus [13] = assay: Antimicrobial activity against Staphylococcus aureus 2079 at 35 degC after 18 to 24 hrs by NCCLS method based antimicrobial assay; settings: for MBC: read-out: MBC99.9
Aspergillus niger [14] = assay: Ratio of MFC99.9 to MIC90 for Aspergillus niger 545 at 35 degC after 48 hrs by CLSI method based antimicrobial assay; how it was run: as §2

| Structure (SMILES) | zone of inhibition at 128 µg/disc (Pseudomonas aeruginosa [1]) | MIC (Aspergillus niger [2]) | MFC (Aspergillus niger [2]) | MIC (Candida albicans [3]) | MFC (Candida albicans [3]) | MIC (Bacillus subtilis [4]) | MBC (Bacillus subtilis [4]) | zone of inhibition at 128 µg/disc (Bacillus subtilis [5]) | MIC (Pseudomonas aeruginosa [7]) | MBC (Pseudomonas aeruginosa [7]) | zone of inhibition at 128 µg/disc (Aspergillus niger [8]) | MIC (Escherichia coli [9]) | Ratio (Candida albicans [10]) | zone of inhibition at 128 µg/disc (Staphylococcus aureus [11]) | zone of inhibition at 128 µg/disc (Candida albicans [12]) | MIC (Staphylococcus aureus [13]) | MBC (Staphylococcus aureus [13]) | Ratio (Aspergillus niger [14]) | diameter of the inhibition zone (DIZ) (Escherichia coli [6]) | MBC99.9 (Escherichia coli [9]) | also measured |
| --- | --- | --- | --- | --- | --- | --- | --- | --- | --- | --- | --- | --- | --- | --- | --- | --- | --- | --- | --- | --- | --- |
| Fc1ccc(-c2csc(N/N=C(/Cn3nnc4ccccc43)c3ccc(Cl)cc3)n2)cc1 | 14.3 mm | 16 µg/mL (≈ 34.6 µM) | 32 µg/mL (≈ 69.1 µM) | 16 µg/mL (≈ 34.6 µM) | 64 µg/mL (≈ 138 µM) | 128 µg/mL (≈ 276 µM) | 128 µg/mL (≈ 276 µM) | 16.9 mm | 128 µg/mL (≈ 276 µM) | 256 µg/mL (≈ 553 µM) | 20.1 mm | 64 µg/mL (≈ 138 µM) | 4 | 24.7 mm | 21.3 mm | 64 µg/mL (≈ 138 µM) | 32 µg/mL (≈ 69.1 µM) | 2 | – | – | zone of inhibition at 128 µg/disc (Escherichia coli [6]; Escherichia coli, 2109, 24 h, read-out: DIZ): 17.6 mm; MBC (Escherichia coli [9]; read-out: MBC99.9): 128 µg/mL (≈ 276 µM) |
| Clc1ccc(/C(Cn2nnc3ccccc32)=N\Nc2nc(-c3ccc(Br)cc3)cs2)cc1 | – | 64 µg/mL (≈ 122 µM) | 64 µg/mL (≈ 122 µM) | 32 µg/mL (≈ 61.1 µM) | 128 µg/mL (≈ 244 µM) | 128 µg/mL (≈ 244 µM) | 256 µg/mL (≈ 489 µM) | 13.8 mm | inactive | – | 15.2 mm | inactive | 4 | – | 18 mm | inactive | – | 1 | inactive | inactive | diameter of the inhibition zone (DIZ) (Pseudomonas aeruginosa [1]): inactive; MBC99.9 (Pseudomonas aeruginosa [7]): inactive; diameter of the inhibition zone (DIZ) (Staphylococcus aureus [11]): inactive; MBC99.9 (Staphylococcus aureus [13]): inactive |
| Fc1ccc(/C(Cn2nnc3ccccc32)=N\Nc2nc(-c3cc(C(F)(F)F)cc(C(F)(F)F)c3)cs2)cc1 | – | 32 µg/mL (≈ 56.7 µM) | 128 µg/mL (≈ 227 µM) | 32 µg/mL (≈ 56.7 µM) | 64 µg/mL (≈ 113 µM) | 32 µg/mL (≈ 56.7 µM) | 64 µg/mL (≈ 113 µM) | 24.1 mm | inactive | – | 17.5 mm | inactive | 2 | 19.2 mm | 17.4 mm | 128 µg/mL (≈ 227 µM) | 128 µg/mL (≈ 227 µM) | 4 | inactive | inactive | diameter of the inhibition zone (DIZ) (Pseudomonas aeruginosa [1]): inactive; MBC99.9 (Pseudomonas aeruginosa [7]): inactive |
| O=[N+]([O-])c1ccc(/C(Cn2nnc3ccccc32)=N\Nc2nc(-c3ccc(F)cc3)cs2)cc1 | 20.7 mm | 32 µg/mL (≈ 67.6 µM) | 64 µg/mL (≈ 135 µM) | 128 µg/mL (≈ 270 µM) | 256 µg/mL (≈ 541 µM) | inactive | – | – | 32 µg/mL (≈ 67.6 µM) | 32 µg/mL (≈ 67.6 µM) | 17.8 mm | inactive | 2 | 26.5 mm | 12.2 mm | 32 µg/mL (≈ 67.6 µM) | 64 µg/mL (≈ 135 µM) | 2 | inactive | inactive | MBC99.9 (Bacillus subtilis [4]): inactive; diameter of the inhibition zone (DIZ) (Bacillus subtilis [5]): inactive |
